Test results published in ChEMBL document CHEMBL1221214, “Cytosporone B is an agonist for nuclear orphan receptor Nur77” (Nat Chem Biol, 2008).
Calls of active or inactive are those of the source. The calls are words filed in the database; no cut-off is given here.

Key:
[1] = molecular target: T1, Nuclear receptor subfamily 4immunitygroup A member 1 (Homo sapiens, UniProt P22736); assay: Agonist activity at nuclear orphan receptor Nur77 expressed in human BGC823 cells co-transfected with fused GAL4-DBD assessed as transactivation after 12 hrs by luciferase reporter gene assay; format: functional, cell-based; conditions: BGC-823
T1 sequence (P22736 whole entry, the tested form may be a part): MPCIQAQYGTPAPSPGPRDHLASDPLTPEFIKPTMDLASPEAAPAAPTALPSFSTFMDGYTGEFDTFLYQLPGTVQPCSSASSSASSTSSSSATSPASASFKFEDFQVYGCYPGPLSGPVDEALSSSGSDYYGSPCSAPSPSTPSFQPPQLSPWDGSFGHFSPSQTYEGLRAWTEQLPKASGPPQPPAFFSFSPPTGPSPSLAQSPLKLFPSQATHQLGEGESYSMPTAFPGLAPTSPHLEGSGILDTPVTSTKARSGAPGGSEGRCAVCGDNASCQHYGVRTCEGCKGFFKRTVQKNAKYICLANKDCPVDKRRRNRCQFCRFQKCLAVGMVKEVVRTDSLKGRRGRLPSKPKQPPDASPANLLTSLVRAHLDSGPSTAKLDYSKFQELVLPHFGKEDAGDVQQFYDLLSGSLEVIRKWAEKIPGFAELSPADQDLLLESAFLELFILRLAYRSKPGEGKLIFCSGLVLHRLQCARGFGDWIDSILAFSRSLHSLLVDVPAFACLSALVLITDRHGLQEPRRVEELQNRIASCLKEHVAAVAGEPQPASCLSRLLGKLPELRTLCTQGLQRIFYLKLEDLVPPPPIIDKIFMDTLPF

BGC-823 [2] = assay: Induction of Nur77 mediated apoptosis in human BGC823 cells assessed as cytochrome C release […] at 5 uM after 24 hrs by Western blotting analysis; format: functional, cell-based
BGC-823 [3] = assay: Induction of mitochondrial translocation of Nur77 from nucleus in human BGC823 cells transfected with GFP-Nur77 at 5 ug/ml after 12 hrs using immunostained with anti-Hsp60 by confocal microscopy; format: functional, cell-based
In short: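 BGC-823 cells transfected with GFP-Nur77, treated at 5 μg ml-1 for 12 h, immunostained with anti-Hsp60 and Texas Red secondary antibody, and imaged by confocal microscopy for mitochondrial localization.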

BGC-823 [4] = assay: Antitumor activity against human BGC823 cells expressing Nur77-WT xenografted in athymic nude mouse BALB/c assessed as tumor weight 13 mg/kg, ip twice a week after 4 weeks; format: functional, organism-based; design: dose 13 mg/kg
In short: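 BALB/c athymic nude mice (~16 g, 4 weeks old, 28 °C, sterile housing) inoculated subcutaneously with 0.05 ml BGC-823 cell suspension (wild-type, si-Nur77 or si-Ctrl sublines; 2.5×10^10 l-1), n = 6; after 1 week, Csn-B 13 mg kg-1 ip twice weekly or DMSO; tumors weighed at 4 weeks; means ± s.d., two-tailed t-test.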

[5] = molecular target: T1, Nuclear receptor subfamily 4immunitygroup A member 1; assay: Agonist activity at nuclear orphan receptor Nur77 expressed in human BGC823 cells co-transfected with pLuc-500 containing Nr4a1 promoter assessed as transcriptional activity; format: functional, cell-based; conditions: BGC-823

## CCCCCCCC(=O)c1c(O)cc(O)cc1CC(=O)OCC [CYTOSPORONE B]
[1]
  Activity: inactive
BGC-823 [2]
  Activity: Active
BGC-823 [3]
  Activity: Active
BGC-823 [4]
  Activity: Active
[5]
  Activity: inactive
